Experimental data of several laboratories.
Protocols differ between the studies behind these lines.
RIOK3: Serine/threonine-protein kinase RIO3 (RIOK3, Homo sapiens, UniProt O14730)
ACSL4: Long-chain-fatty-acid--CoA ligase 4 (ACSL4, Homo sapiens, UniProt O60488)

Structure (SMILES)	target	assay	setting	quantity	result
Cc1cc(F)cc2c(CCC(=O)N[C@@H]3C(=O)NC[C@H]3O)c(-c3ccc(F)cc3)[nH]c12	3',5'-cyclic-AMP phosphodiesterase 4D (PDE4D, Homo sapiens, UniProt Q08499)	enzyme activity, inhibitor	10 µM	inhibition	17%
C#Cc1cc(-c2cc(Nc3nc(N[C@@H](C)c4ccc(F)cn4)ncc3Cl)n[nH]2)ccc1C=O	Non-receptor tyrosine-protein kinase TNK1 (TNK1, Homo sapiens, UniProt Q13470)	enzyme activity, inhibitor	0.2 µM	inhibition	74.8%
Cc1cc(S(=O)(=O)N[C@H]2CC[C@H](CN3CCN(c4ccc(C5CCC(=O)NC5=O)cc4F)CC3)CC2)ccc1Nc1ncc(C(F)(F)F)c(N2CCC[C@](C)(O)C2)n1 (stereo partly drawn)	RIOK3	binding, competition with immobilised ligand	1 µM	remaining binding	58%
COc1cccc2c(N3CCC(CCP(=O)(O)O)CC3)ncnc12	Ectonucleotide pyrophosphatase/phosphodiesterase family member 1 (Enpp1, Mus musculus, UniProt P06802)	binding, SPR	–	residence time	9 min
C[C@]1(O)CCCN(c2nc(Nc3ccc(S(=O)(=O)N[C@H]4CC[C@H](CN5CCN(c6ccc(C7CCC(=O)NC7=O)cc6F)CC5)CC4)cc3F)ncc2C(F)(F)F)C1 (stereo partly drawn)	RIOK3	binding, competition with immobilised ligand	1 µM	remaining binding	100%
C1=C/COCc2cc(ccc2OCCN2CCCC2)Nc2nccc(n2)-c2cccc(c2)COC/1	Death-associated protein kinase 1 (DAPK1, Homo sapiens, UniProt P53355)	binding	0.1 µM	remaining binding	64%
CCN1/C(=C/C(C)=O)Sc2ccc(F)cc21	5-hydroxytryptamine receptor 1B (HTR1B, Homo sapiens, UniProt P28222)	ligand displacement, radioligand	10 µM	inhibition	1.73%
C[C@]1(O)CCCN(c2nc(Nc3ccc(S(=O)(=O)N[C@H]4CC[C@H](CN5CCN(c6ccc(C7CCC(=O)NC7=O)cc6F)CC5)CC4)cc3Cl)ncc2C(F)(F)F)C1 (stereo partly drawn)	RIOK3	binding, competition with immobilised ligand	1 µM	remaining binding	52%
COC(=O)/C=C/c1ccc(OCCN(C)C(=O)c2ccccc2)cc1	ACSL4	thermal stability, DSF	5 µM	ΔTm	5.3 °C
CCCCC(=O)Nc1ccc(-c2ccc3ncn(CCC)c(=O)c3c2)cn1	Serine/threonine-protein kinase MAK (MAK, Homo sapiens, UniProt P20794)	binding, competition with immobilised ligand	0.5 µM	remaining binding	71%
CNS(=O)(=O)c1ccc(Nc2ncc(C(F)(F)F)c(N3CCC[C@](C)(O)C3)n2)c(C)c1	RIOK3	binding, competition with immobilised ligand	1 µM	remaining binding	99%
COc1ccc(CC2SC(=O)NC2=O)cc1 (stereo not drawn)	ACSL4	enzyme activity, inhibitor	10 µM	inhibition	13%
